From ChEMBL document CHEMBL4118075, “Thiophene/thiazole-benzene replacement on guanidine derivatives targeting α2-Adrenoceptors” (Eur J Med Chem, 2017) come the findings set out here.

Assay [1] deals with T1, Adrenergic receptor alpha-2 (Homo sapiens, UniProt P08913+P18825+P18089).
T1 sequence (P08913 whole entry): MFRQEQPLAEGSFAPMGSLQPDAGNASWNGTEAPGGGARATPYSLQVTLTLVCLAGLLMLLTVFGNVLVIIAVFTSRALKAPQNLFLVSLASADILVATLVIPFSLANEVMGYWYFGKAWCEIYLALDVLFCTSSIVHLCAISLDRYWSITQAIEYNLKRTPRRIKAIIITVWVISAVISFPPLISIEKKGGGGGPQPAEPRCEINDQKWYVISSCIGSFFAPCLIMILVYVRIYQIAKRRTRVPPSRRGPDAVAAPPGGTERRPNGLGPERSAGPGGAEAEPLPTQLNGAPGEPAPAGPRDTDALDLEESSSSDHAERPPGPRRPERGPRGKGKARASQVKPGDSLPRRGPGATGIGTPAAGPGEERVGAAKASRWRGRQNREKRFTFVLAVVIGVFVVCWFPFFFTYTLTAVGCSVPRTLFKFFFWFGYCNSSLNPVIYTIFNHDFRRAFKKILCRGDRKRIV
T1 sequence (P18825 whole entry): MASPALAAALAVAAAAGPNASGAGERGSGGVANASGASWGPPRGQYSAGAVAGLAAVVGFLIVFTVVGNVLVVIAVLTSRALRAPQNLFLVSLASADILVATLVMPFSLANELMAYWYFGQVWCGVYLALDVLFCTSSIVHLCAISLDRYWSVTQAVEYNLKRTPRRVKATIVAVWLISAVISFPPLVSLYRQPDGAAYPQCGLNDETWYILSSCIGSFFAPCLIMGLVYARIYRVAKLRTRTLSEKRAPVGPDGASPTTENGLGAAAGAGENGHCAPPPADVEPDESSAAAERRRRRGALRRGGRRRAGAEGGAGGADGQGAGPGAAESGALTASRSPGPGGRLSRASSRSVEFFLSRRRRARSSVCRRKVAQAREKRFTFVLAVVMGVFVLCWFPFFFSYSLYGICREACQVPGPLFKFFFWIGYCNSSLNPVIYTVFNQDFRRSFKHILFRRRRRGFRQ
T1 sequence (P18089 whole entry): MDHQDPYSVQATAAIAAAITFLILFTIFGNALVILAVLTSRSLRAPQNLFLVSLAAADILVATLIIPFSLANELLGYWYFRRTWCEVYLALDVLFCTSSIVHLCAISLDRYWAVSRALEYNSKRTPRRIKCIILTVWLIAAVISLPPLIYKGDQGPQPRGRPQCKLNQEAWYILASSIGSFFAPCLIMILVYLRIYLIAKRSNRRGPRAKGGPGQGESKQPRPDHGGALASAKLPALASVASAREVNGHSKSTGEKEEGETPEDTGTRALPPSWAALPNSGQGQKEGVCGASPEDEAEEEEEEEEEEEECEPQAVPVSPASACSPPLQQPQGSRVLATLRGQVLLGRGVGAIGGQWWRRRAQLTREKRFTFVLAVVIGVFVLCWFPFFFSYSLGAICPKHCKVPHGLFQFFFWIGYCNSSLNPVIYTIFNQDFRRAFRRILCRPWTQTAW
Kind of assay: Displacement of [3H]RX821002 from alpha2 adrenergic receptor in human brain prefrontal cortex membranes after 30 mins by microbeta liquid scintillation spectrometry. The arrangement: species or system Membrane. The essentials: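 Competition binding on post-mortem human PFC P2 membranes in 50 mM Tris-HCl pH 7.5. [3H]RX821002 at 2 nM; competitor at 10 concentrations from 10⁻¹² to 10⁻³ M; 30 min at 25 °C. Vacuum filtration on GF/C, scintillation counting. Nonspecific binding defined with adrenaline 10⁻⁵ M. Ki from nonlinear regression with a one-site model.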
Background: In a radioligand displacement assay an active substance lowers the binding of a labelled ligand.

Assay [2] deals with T2, Adrenergic receptor alpha-2 (Homo sapiens) (UniProt P08913+P18825+P18089). Kind of assay: Activity at alpha2 adrenergic receptor in human brain prefrontal cortex membranes assessed as effect on UK14304-induced [35S]GTPgammaS binding at 10^-5 M after 120 mins by microbeta liquid scintillation spectrometry (reference value: 132 +/- 2%). The conditions noted are these: Membrane. It counts as functional. (In general: GTPγS resists hydrolysis and so accumulates on activated G proteins.)

Assay [3] addresses T2, Adrenergic receptor alpha-2 (Homo sapiens). Kind of assay: Agonist activity at alpha2 adrenergic receptor in human brain prefrontal cortex membranes assessed as stimulation of [35S]GTPgammaS binding at 10^-12 to 10^-3 M after 120 mins by microbeta liquid scintillation spectrometry. Type of assay: functional. The settings on record: Membrane. Summed up:
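GTPγS exchange in human prefrontal cortex P2 membranes (20 µg/well) with 0.5 nM [35S]GTPγS, in EGTA/MgCl₂/100 mM NaCl/GDP/Tris pH 7.4 buffer. Ten concentrations from 10⁻¹² to 10⁻³ M; 30 °C for 120 min with shaking. Filtered on GF/C and scintillation counted; nonspecific binding with 10 µM GTPγS. EC50 and Emax expressed as % over basal binding.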

Assay [4] addresses T1, Adrenergic receptor alpha-2. Kind of assay: Activity at alpha2 adrenergic receptor in human brain prefrontal cortex membranes assessed as effect on UK14304-induced [35S]GTPgammaS binding by measuring UK14304 EC50 at 10^-5 M after 120 mins by microbeta liquid scintillation spectrometry (reference value: 0.4 +/- 0.01 uM). It counts as functional, Membrane.
In assay [5] the target is T2, Adrenergic receptor alpha-2 (Homo sapiens). Kind of assay: Agonist activity at alpha2 adrenergic receptor in human brain prefrontal cortex membranes assessed as stimulation of [35S]GTPgammaS binding at 10^-5 M after 120 mins in presence of antagonist RX821002 by microbeta liquid scintillation spectrometry. It counts as functional. The conditions noted are these: Membrane.

The source made the active and inactive calls. The rule behind the calls is not given here.

Turning to `COC(=O)c1ccsc1NC(=N)N.Cl`, the Ki (commonly the equilibrium dissociation constant of an inhibitor or competing ligand from its target) in assay [1] was > 100000 nM.

As for `CCOC(=O)c1c(NC(=N)N)sc2c1CCCC2.Cl`, the inhibition constant Ki in assay [1] came out at 9086 nM.

For the compound `Cl.N#Cc1c(NC(=N)N)sc2c1CCCCC2`, the Ki in assay [1] turned out to be 1198 nM.

As for `Cl.N=C(N)Nc1nc2c(s1)CCC2`, the Emax (as a rule, the maximal effect, on the per cent scale that the assay sets) in assay [2] is 126%. The compound further registered a Ki in assay [1] of 706 nM. Moreover, in assay [3], the outcome was inactive. Moreover, the EC50 – broadly, the concentration that produces a half-maximal response – in assay [4] worked out at 1500 nM.

As for `Cl.N=C(N)NCc1cccs1`, the Ki in assay [1] is given as 3928 nM.

Turning to `CCOC(=O)c1c(NC(=N)N)sc2c1CCC2.Cl`, the Ki in assay [1] came to 30150 nM.

Compound `CCOC(=O)c1c(C)csc1NC(=N)N.Cl` yielded a Ki in assay [1] of 66530 nM.

As for `Cl.N=C(N)NCCc1cccs1`, the Emax in assay [2] worked out at 117%. This compound also returned a Ki in assay [1] of 751 nM. For the same compound, the EC50 in assay [4] is 1700 nM.

`Cl.N=C(N)Nc1ccsc1` showed a Ki in assay [1] of 1968 nM.

`Cl.N=C(N)Nc1cc2c(s1)CCCCC2`: the Emax in assay [2] is 124%. For the same compound, the result in assay [5] was inactive. Further, the Ki in assay [1] was found to be 156 nM. Besides, in assay [3], the outcome was Active. In assay [4], the EC50 worked out at 10700 nM.

For `CCOC(=O)c1c(NC(=N)N)sc2c1CCCCC2.Cl`, the Ki in assay [1] is > 100000 nM.

Regarding `COC(=O)c1sccc1NC(=N)N.Cl`, the inhibition constant Ki in assay [1] is reported as > 100000 nM.

Turning to `Cl.N=C(N)Nc1cc2c(s1)CCCC2`, the Emax in assay [2] amounted to 111%. In assay [1], the Ki worked out at 31.3 nM. In addition, the result in assay [3] was inactive. The EC50 in assay [4] is 800 nM.

With `Cl.N#Cc1c(NC(=N)N)sc2c1CCC2`, the Ki in assay [1] turned out to be 2215 nM.

For `Cl.N=C(N)Nc1nc2c(s1)CCCC2`, the Emax in assay [2] turned out to be 105%. The same compound yielded a Ki in assay [1] of 1205 nM. Moreover, the result in assay [3] was inactive. For the same compound, in assay [4], the EC50 amounted to 11400 nM.

For the compound `Cl.N=C(N)Nc1cc2c(s1)CCC2`, the maximal effect (Emax) in assay [2] came out at 111%. In addition, in assay [1], the Ki worked out at 87.9 nM. In assay [3], the result was inactive. In assay [4], the EC50 came out at 500 nM.

Consider `Cl.N#Cc1c(NC(=N)N)sc2c1CCCC2`, for which, in assay [2], the Emax is 128%. Moreover, the Ki in assay [1] was determined as 733 nM. Further, the result in assay [3] was inactive. Also, the EC50 in assay [4] came out at 6600 nM.
